Data: ChEMBL document CHEMBL3351863, “Optimization of 2-phenyl-pyrimidine-4-carboxamides towards potent, orally bioavailable and selective P2Y(12) antagonists for inhibition of platelet aggregation” (Bioorg Med Chem Lett, 2014)

Assays:
[1] = Protein binding in human plasma; format: ADME, cell-free; settings: read-out: PPB (converted)
[2] = molecular target: P2Y purinoceptor 12 (Homo sapiens, UniProt Q9H244); experiment: Displacement of [3H]-2-methyl-thio-adenosine 5'-diphosphate from human recombinant P2Y12 expressed in CHO cell membranes by scintillation counting method
Outline: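 CHO cells expressing recombinant P2Y₁₂ receptors, incubated with tritium-labeled 2-methyl-thio-adenosine 5'-diphosphate plus test compound; IC₅₀ from displacement curves, each point in triplicate; reference compound run with every compound set, and set re-analyzed if its IC₅₀ fell outside pre-set 95% confidence interval.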

[3] = test system: Platelet; experiment: Inhibition of ADP-induced platelet aggregation in human platelet rich plasma by in-vitro light transmission aggregometry assay; format: functional
Outline: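 Human platelet-rich plasma incubated with compound, aggregation induced by 3 µM ADP and read by light transmission aggregometry; IC₅₀ derived from concentration–response curve.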

[4] = Potency shift, ratio of IC50 for inhibition of ADP-induced platelet aggregation in human platelet rich plasma to IC50 for displacement of [3H]-2-methyl-thio-adenosine 5'-diphosphate from human recombinant P2Y12 expressed in CHO cell membranes
[5] = molecular target: T1, Cytochrome P450 3A4 (Homo sapiens, UniProt P08684); experiment: Inhibition of CYP3A4 in human liver microsomes assessed as reduction in testosterone 6beta-hydroxylation; format: ADME
[6] = AUC in Wistar rat at 10 mg/kg, po; format: ADME, organism-based, Plasma; set-up: dose 10 mg/kg, route oral; settings: Wistar, plasma
Outline: (§1)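 Rats dosed by iv infusion at 1 mg/kg (n = 2) or orally at 10 mg/kg (n = 3); plasma levels measured, limit of quantification ca. 1 ng/mL.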

[7] = molecular target: T1, Cytochrome P450 3A4; experiment: Inhibition of CYP3A4 in human liver microsomes assessed as reduction in midazolam 1'-hydroxylation; format: ADME
[8] = molecular target: Cytochrome P450 2D6 (Homo sapiens, UniProt P10635); experiment: Inhibition of CYP2D6 in human liver microsomes assessed as reduction in dextromethorphan-O demethylation; format: ADME
[9] = molecular target: Voltage-gated inwardly rectifying potassium channel KCNH2 (Homo sapiens, UniProt Q12809); experiment: Inhibition of human ERG expressed in HEK cells by patch-clamp assay; format: cell-based; settings: hek293
[10] = molecular target: Cytochrome P450 2C9 (Homo sapiens, UniProt P11712); experiment: Inhibition of CYP2C9 in human liver microsomes assessed as reduction in diclofenac 4'-hydroxylation; format: ADME
[11] = test system: Platelet; experiment: Inhibition of ADP-induced platelet aggregation in human platelet rich plasma assessed as remaining activity at 500 nM by in-vitro light transmission aggregometry assay; format: functional
Outline: (§2)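 Light transmission aggregometry in human platelet-rich plasma; compound incubated, aggregation triggered with 3 µM ADP; remaining activity (RA) recorded at a single compound level (1000, 500 or 100 nM).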

[12] = Solubility in basic pH; format: physicochemical
[13] = Solubility in neutral pH; format: physicochemical
[14] = test system: Platelet; experiment: Inhibition of ADP-induced platelet aggregation in human platelet rich plasma assessed as remaining activity at 100 nM by in-vitro light transmission aggregometry assay; format: functional; outline: as §2
[15] = test system: Liver microsome; experiment: Metabolic stability assay in human liver microsomes assessed as parent drug disappearance at 1 uM after 20 mins by HPLC and mass spectrometry method; format: ADME
[16] = test system: Liver microsome; experiment: Metabolic stability assay in rat liver microsomes assessed as parent drug disappearance at 1 uM after 20 mins by HPLC and mass spectrometry method; format: ADME
[17] = Cmax in Wistar rat at 10 mg/kg, po; format: ADME, organism-based; set-up: dose 10 mg/kg, route oral; settings: Wistar, in vivo; outline: as §1
[18] = test system: Platelet; experiment: Inhibition of ADP-induced platelet aggregation in human platelet rich plasma assessed as remaining activity at 1000 nM by in-vitro light transmission aggregometry assay; format: functional; outline: as §2
[19] = Volume of distribution at steady state in Wistar rat at 1 mg/kg, iv or 10 mg/kg, po; format: ADME, organism-based; settings: in vivo, read-out: Vdss; outline: as §1
[20] = Half life in Wistar rat at 1 mg/kg, iv or 10 mg/kg, po; format: ADME, organism-based; settings: in vivo; outline: as §1
[21] = Clearance in Wistar rat at 1 mg/kg, iv; format: ADME, organism-based; set-up: dose 1 mg/kg, route intravenous; settings: in vivo; outline: as §1
[22] = Oral bioavailability in Wistar rat at 10 mg/kg; format: ADME, organism-based; settings: Wistar, in vivo; outline: as §1

Chain of Cytochrome P450 2D6 (P10635 whole entry): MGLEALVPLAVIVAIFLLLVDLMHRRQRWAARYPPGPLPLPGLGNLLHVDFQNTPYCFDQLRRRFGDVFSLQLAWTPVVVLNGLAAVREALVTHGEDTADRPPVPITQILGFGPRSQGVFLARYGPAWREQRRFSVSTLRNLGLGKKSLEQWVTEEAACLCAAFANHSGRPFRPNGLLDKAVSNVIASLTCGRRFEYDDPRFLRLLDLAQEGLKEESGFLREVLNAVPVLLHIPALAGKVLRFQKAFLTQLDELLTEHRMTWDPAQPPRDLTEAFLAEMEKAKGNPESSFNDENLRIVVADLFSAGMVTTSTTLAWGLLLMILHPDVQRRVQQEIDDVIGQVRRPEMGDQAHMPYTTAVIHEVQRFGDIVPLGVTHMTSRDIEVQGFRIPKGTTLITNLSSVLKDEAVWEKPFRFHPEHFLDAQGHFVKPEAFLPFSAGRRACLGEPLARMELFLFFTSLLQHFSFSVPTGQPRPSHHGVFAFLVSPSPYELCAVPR
Chain of P2Y purinoceptor 12 (Q9H244 whole entry): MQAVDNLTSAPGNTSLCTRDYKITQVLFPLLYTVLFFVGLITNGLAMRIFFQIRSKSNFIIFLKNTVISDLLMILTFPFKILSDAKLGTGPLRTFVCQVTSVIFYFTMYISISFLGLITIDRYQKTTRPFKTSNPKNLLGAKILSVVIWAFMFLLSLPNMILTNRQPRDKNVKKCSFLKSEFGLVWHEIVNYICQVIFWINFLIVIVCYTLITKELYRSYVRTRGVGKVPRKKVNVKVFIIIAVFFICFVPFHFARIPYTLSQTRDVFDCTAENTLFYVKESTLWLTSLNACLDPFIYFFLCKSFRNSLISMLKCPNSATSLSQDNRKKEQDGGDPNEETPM
T1 sequence (P08684 whole entry): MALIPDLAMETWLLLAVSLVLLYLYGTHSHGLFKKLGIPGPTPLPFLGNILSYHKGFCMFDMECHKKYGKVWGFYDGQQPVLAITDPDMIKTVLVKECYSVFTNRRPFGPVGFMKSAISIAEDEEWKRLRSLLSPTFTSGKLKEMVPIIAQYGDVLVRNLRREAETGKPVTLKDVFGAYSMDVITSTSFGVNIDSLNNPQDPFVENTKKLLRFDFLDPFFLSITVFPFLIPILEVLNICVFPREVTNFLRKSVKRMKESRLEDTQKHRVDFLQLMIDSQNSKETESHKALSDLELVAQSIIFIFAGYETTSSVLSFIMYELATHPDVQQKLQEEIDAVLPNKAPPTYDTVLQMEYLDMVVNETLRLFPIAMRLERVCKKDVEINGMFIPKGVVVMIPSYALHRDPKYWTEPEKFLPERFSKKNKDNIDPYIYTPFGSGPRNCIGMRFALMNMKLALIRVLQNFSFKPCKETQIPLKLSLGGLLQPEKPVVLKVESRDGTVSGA
Chain of Cytochrome P450 2C9 (P11712 whole entry): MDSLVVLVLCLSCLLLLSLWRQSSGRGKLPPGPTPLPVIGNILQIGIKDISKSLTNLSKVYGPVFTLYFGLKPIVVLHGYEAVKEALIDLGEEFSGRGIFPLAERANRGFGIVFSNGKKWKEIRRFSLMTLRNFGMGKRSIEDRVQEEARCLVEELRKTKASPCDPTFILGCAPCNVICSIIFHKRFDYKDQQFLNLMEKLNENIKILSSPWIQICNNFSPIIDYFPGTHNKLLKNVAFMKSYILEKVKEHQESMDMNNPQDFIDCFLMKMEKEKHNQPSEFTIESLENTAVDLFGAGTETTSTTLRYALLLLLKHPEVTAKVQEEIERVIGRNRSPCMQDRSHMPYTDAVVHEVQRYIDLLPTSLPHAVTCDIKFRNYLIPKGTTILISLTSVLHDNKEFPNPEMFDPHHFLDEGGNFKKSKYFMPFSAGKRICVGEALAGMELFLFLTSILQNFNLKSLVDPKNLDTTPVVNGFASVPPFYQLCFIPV
Chain of Voltage-gated inwardly rectifying potassium channel KCNH2 (Q12809 whole entry): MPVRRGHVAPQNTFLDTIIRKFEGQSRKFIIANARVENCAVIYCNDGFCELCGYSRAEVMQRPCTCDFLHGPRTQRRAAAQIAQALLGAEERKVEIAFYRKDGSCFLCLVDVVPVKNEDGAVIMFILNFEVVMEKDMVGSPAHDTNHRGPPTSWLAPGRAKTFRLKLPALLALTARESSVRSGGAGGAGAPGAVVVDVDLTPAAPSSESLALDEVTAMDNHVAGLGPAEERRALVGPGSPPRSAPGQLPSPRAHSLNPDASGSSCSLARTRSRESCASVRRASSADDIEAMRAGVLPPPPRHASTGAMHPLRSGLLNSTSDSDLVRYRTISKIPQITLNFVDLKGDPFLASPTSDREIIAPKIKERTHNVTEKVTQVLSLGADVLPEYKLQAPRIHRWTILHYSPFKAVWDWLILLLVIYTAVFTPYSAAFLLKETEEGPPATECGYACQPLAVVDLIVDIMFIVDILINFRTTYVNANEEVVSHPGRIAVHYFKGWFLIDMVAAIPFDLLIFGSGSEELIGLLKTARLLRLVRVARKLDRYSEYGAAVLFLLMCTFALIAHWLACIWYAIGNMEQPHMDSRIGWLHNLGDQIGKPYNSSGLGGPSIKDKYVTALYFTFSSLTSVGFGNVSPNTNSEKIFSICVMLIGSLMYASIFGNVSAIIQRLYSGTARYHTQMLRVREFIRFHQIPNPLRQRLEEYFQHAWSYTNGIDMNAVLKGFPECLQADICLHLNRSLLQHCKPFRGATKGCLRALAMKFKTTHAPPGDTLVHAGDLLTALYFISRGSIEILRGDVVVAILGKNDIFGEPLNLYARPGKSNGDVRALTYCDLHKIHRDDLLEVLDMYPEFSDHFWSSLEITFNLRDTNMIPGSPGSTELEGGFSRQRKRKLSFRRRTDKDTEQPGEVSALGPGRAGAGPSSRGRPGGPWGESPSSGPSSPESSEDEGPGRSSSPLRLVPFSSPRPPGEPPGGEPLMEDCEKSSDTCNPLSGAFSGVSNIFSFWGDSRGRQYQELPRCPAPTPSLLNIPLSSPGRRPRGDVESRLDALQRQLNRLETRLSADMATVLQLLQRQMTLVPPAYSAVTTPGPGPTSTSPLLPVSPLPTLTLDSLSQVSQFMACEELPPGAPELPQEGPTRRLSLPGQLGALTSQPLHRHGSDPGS

| Structure (SMILES) | fraction unbound [1] | IC50 [2] [nM] | inhibition (INH) [5] | inhibition (INH) [7] | inhibition (INH) [8] | IC50 ([3]; Homo sapiens, Platelet, Plasma) [nM] | inhibition (INH) [10] | solubility [12] | solubility [13] | Stability [15] | Stability [16] | Ratio IC50 [4] | inhibition (INH) [9] | Activity [11] [%] | Activity [14] [%] | Activity [18] [%] | also measured |
| --- | --- | --- | --- | --- | --- | --- | --- | --- | --- | --- | --- | --- | --- | --- | --- | --- | --- |
| CCCNc1cc(C(=O)N[C@@H](CCC(=O)O)C(=O)N2CCN(C(=O)OCC)CC2)nc(-c2ccccc2)n1 | 0.015 | 162 | Not Active | Not Active | Not Active | 3820 | Not Active | soluble | soluble | Stable | Stable | 24 | Not Active | – | – | – | – |
| CCOC(=O)N1CCN(C(=O)[C@H](CCC(=O)O)NC(=O)c2cc(C(C)C)nc(-c3ccccc3)n2)CC1 | – | 52 | Not Active | Not Active | Not Active | 1140 | Not Active | soluble | soluble | Stable | Stable | 22 | Not Active | >60 | – | >30 | – |
| CCOC(=O)N1CCN(C(=O)[C@H](CCC(=O)O)NC(=O)c2cc(CCCO)nc(-c3ccccc3)n2)CC1 | 0.128 | 218 | Not Active | Not Active | Not Active | 264 | Not Active | soluble | soluble | Stable | Stable | 1.2 | Not Active | <30 | <70 | – | – |
| CCOC(=O)N1CCN(C(=O)[C@H](CCC(=O)O)NC(=O)c2cc(C3CC3)nc(-c3ccccc3)n2)CC1 | 0.003 | 59.5 | Not Active | Not Active | Not Active | 3230 | Not Active | soluble | soluble | Stable | Stable | 54 | Not Active | – | – | – | – |
| CCCCc1cc(C(=O)N[C@@H](CCC(=O)O)C(=O)N2CCN(C(=O)OCC)CC2)nc(-c2ccccc2)n1 | 0.007 | – | Not Active | Not Active | Not Active | 1930 | Not Active | soluble | soluble | Stable | Stable | 20 | Not Active | >60 | – | >30 | – |
| CCOC(=O)N1CCN(C(=O)[C@H](CCC(=O)O)NC(=O)c2cc(NC(=O)c3ccccc3)nc(-c3ccccc3)n2)CC1 | – | 178 | Not Active | Not Active | Not Active | – | Not Active | soluble | soluble | Stable | Stable | – | Not Active | >60 | – | >30 | – |
| CCOC(=O)N1CCN(C(=O)[C@H](CCC(=O)O)NC(=O)c2cc(-c3ccncc3)nc(-c3ccccc3)n2)CC1 | – | 53 | Not Active | Not Active | Not Active | – | Not Active | soluble | soluble | Stable | Stable | – | Not Active | >60 | – | >30 | – |

Second part, led by results:

| fraction unbound [1] | IC50 [2] [nM] | inhibition (INH) [5] | inhibition (INH) [7] | inhibition (INH) [8] | IC50 ([3]; Homo sapiens, Platelet, Plasma) [nM] | inhibition (INH) [10] | solubility [12] | solubility [13] | Stability [15] | Stability [16] | Structure (SMILES) | Ratio IC50 [4] | inhibition (INH) [9] | Activity [11] [%] | Activity [14] [%] | Activity [18] [%] | also measured |
| --- | --- | --- | --- | --- | --- | --- | --- | --- | --- | --- | --- | --- | --- | --- | --- | --- | --- |
| 0.034 | 15 | – | – | – | – | – | – | – | – | – | CCOC(=O)N1CCN(C(=O)[C@H](CCC(=O)O)NC(=O)c2cc([C@H]3C[C@@H]3COC)nc(-c3ccccc3)n2)CC1 | 5.8 | – | – | – | – | IC50 ([3]; platelet): 87 nM |
| – | 40 | Not Active | Not Active | Not Active | 171 | Not Active | soluble | soluble | Stable | Stable | CCOC(=O)N1CCN(C(=O)[C@H](CCC(=O)O)NC(=O)c2cc(C3CCC(O)CC3)nc(-c3ccccc3)n2)CC1 (some centres undefined) | 4.3 | Not Active | <30 | <70 | – | AUC [6]: 0.0782 µM·h; Cmax [17]: 46.3 nM |
| – | 35 | Not Active | Not Active | Not Active | 118 | Not Active | soluble | soluble | Stable | Stable | CCOC(=O)N1CCN(C(=O)[C@H](CCC(=O)O)NC(=O)c2cc(C(C)(C)O)nc(-c3ccccc3)n2)CC1 | 3.4 | Not Active | <30 | <70 | – | AUC [6]: 0.109 µM·h; Cmax [17]: 56.1 nM |
| – | 3 | Not Active | Not Active | Not Active | 21 | Not Active | soluble | soluble | Stable | Stable | CCCCOC(=O)N1CCN(C(=O)[C@H](CCC(=O)O)NC(=O)c2cc(N3CC[C@H](OC)C3)nc(-c3ccccc3)n2)CC1 | 7 | Not Active | – | – | – | Vd [19]: 0.5 L/kg; half-life [20]: 72 min; AUC [6]: 1.17 µM·h; clearance [21]: 24 mL/min/kg; bioavailability [22]: 9%; Cmax [17]: 1690 nM |
| – | 46 | Not Active | Not Active | Not Active | – | Not Active | soluble | soluble | Stable | Stable | CCOC(=O)N1CCN(C(=O)[C@H](CCC(=O)O)NC(=O)c2cc(N3CCN(C)CC3)nc(-c3ccccc3)n2)CC1 | – | Not Active | <30 | <70 | – | Vd [19]: 0.8 L/kg; half-life [20]: 18 min; AUC [6]: 0.164 µM·h; clearance [21]: 49 mL/min/kg; bioavailability [22]: 3%; Cmax [17]: 192 nM |
| 0.085 | 25 | Not Active | Not Active | Not Active | 58 | Not Active | soluble | soluble | Stable | Stable | CCOC(=O)N1CCN(C(=O)[C@H](CCC(=O)O)NC(=O)c2cc(N[C@@H]3CCOC3)nc(-c3ccccc3)n2)CC1 | 2.3 | Not Active | <30 | <70 | – | – |
| – | 36 | Not Active | Not Active | Not Active | 2050 | Not Active | soluble | soluble | Stable | Stable | CCOC(=O)N1CCN(C(=O)[C@H](CCC(=O)O)NC(=O)c2cc(C(C)(C)C)nc(-c3ccccc3)n2)CC1 | 57 | Not Active | >60 | – | >30 | – |
